# Measured values published in ChEMBL document CHEMBL5131497, “Design, Synthesis, and Characterization of TNP-2198, a Dual-Targeted Rifamycin-Nitroimidazole Conjugate with Potent Activity against Microaerophilic and Anaerobic Bacterial Pathogens” (J Med Chem, 2022).
# Legend:
# [1] = test system: Gardnerella vaginalis; assay: Antibacterial activity against Gardnerella vaginalis clinical isolate USA; format: functional
# [2] = test system: Staphylococcus aureus; assay: Antibacterial activity against Staphylococcus aureus ATCC 29213; format: functional
# [3] = test system: Clostridioides difficile; assay: Antibacterial activity against Clostridioides difficile ATCC 9689; format: functional
# [4] = test system: Helicobacter pylori; assay: Antibacterial activity against rifampicin-resistant Helicobacter pylori CB1614 harboring rpoBL525I/D530N mutant measured after 5 days by agar dilution method; format: functional; details: CB1614, 120 h, time 5 day
# In short: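 Agar dilution per CLSI. Wild-type ATCC 700392 (CB1531) and its derivatives carry defined resistance determinants. Drugs, alone or in 1:1 molar mixtures, were diluted 2-fold from 100× stocks into Mueller–Hinton agar with aged (≥2 weeks) sheep blood (5% v/v). MIC read after 5 days at 35 °C under microaerobic conditions from a campylobacter gas-generating system.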
# [5] = test system: Clostridioides difficile; assay: Antibacterial activity against fluoroquinolone-resistant Clostridioides difficile CB1941 harboring gyrAD71Y/T82A mutant measured after 3 days; format: functional; details: CB1941, 72 h, time 3 day
# [6] = test system: Phocaeicola vulgatus; assay: Antibacterial activity against metronidazole-resistant Bacteroides vulgatus 3490; format: functional
# [7] = test system: Bifidobacterium breve; assay: Antibacterial activity against Bifidobacterium ATCC 15698; format: functional
# [8] = test system: Prevotella bivia; assay: Antibacterial activity against metronidazole-resistant Prevotella bivia MMX 3454; format: functional
# [9] = Half life in C57BL/6 mouse at 20 mg/kg, po; format: ADME, organism-based; details: in vivo
# In short: (§1)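 Single-dose PK of TNP-2198 was run in C57BL/6 mice (IV 5 mg/kg; PO 20 mg/kg) and beagle dogs (IV 5 mg/kg; PO 25 mg/kg). Terminal half-life (h) was derived from plasma profiles, together with Tmax, Vdss, CL, AUC and oral bioavailability.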
# [10] = Clearance in C57BL/6 mouse at 5 mg/kg, iv; format: ADME, organism-based; details: in vivo
# In short: (§2)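 Plasma PK after single intravenous or oral dosing. Mice C57BL/6 at 5 mg/kg IV or 20 mg/kg PO; Sprague–Dawley rats at 10 mg/kg IV or 50 mg/kg PO; beagle dogs at 5 mg/kg IV or 25 mg/kg PO. AUC reported in ng·h/mL. Clearance from the IV arms in mL/min·kg.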
# [11] = Half life in Sprague-Dawley rat at 10 mg/kg, iv; format: ADME, organism-based; details: in vivo
# [12] = AUC in Sprague-Dawley rat at 10 mg/kg, iv; format: ADME, organism-based; parameters: dose 10 mg/kg, route iv; details: in vivo; in short: as §2
# [13] = Oral bioavailability in Sprague-Dawley rat at 50 mg/kg; format: ADME, organism-based; details: in vivo
# [14] = Tmax in Beagle dog at 25 mg/kg, po; format: ADME, organism-based, Canis lupus familiaris; details: in vivo
# [15] = Half life in Beagle dog at 5 mg/kg, iv; format: ADME, organism-based, Canis lupus familiaris; details: in vivo; in short: as §1
# [16] = Drug distribution in Sprague-Dawley rat vaginal secretion measured at 2 hrs; format: ADME, tissue-based, Vaginal fluid; details: female, read-out: Ct
# In short: (§3)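 Sprague–Dawley rats were dosed with TNP-2198. Concentrations were measured in plasma (ng/mL) and in tissues or contents (ng/g) at 0.5, 2, 6, 12 and 24 h after dosing. Values below the limit of quantification are reported as BLOQ.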
# [17] = Drug distribution in Sprague-Dawley rat vaginal secretion measured at 6 hrs; format: ADME, tissue-based, Vaginal fluid; details: female, read-out: Ct; in short: as §3
# [18] = Drug distribution in Sprague-Dawley rat vaginal secretion measured at 12 hrs; format: ADME, tissue-based, Vaginal fluid; details: female, read-out: Ct; in short: as §3
# [19] = Drug distribution in Sprague-Dawley rat vaginal tissue measured at 2 hrs; format: ADME, tissue-based, Vagina; details: female, read-out: Ct; in short: as §3
# [20] = Drug distribution in Sprague-Dawley rat vaginal tissue measured at 12 hrs; format: ADME, tissue-based, Vagina; details: female, read-out: Ct; in short: as §3
# [21] = Drug distribution in Sprague-Dawley rat brain measured at 2 hrs; format: ADME, tissue-based; details: read-out: Ct; in short: as §3
# [22] = Drug distribution in Sprague-Dawley rat brain measured at 12 hrs; format: ADME, tissue-based; details: in vivo, BLD = below limit of detection; in short: as §3
# [23] = Drug distribution in Sprague-Dawley rat ascites fluid measured at 0.5 hrs; format: ADME, tissue-based, Ascitic fluid; details: read-out: Ct; in short: as §3
# [24] = Drug distribution in Sprague-Dawley rat ascites fluid measured at 6 hrs; format: ADME, tissue-based, Ascitic fluid; details: read-out: Ct; in short: as §3
# [25] = Drug distribution in Sprague-Dawley rat ascites fluid measured at 12 hrs; format: ADME, tissue-based, Ascitic fluid; details: read-out: Ct; in short: as §3
# [26] = Drug distribution in Sprague-Dawley rat stomach content measured at 0.5 hrs; format: ADME, tissue-based; details: read-out: Ct; in short: as §3
# [27] = Drug distribution in Sprague-Dawley rat large intestine content measured at 2 hrs; format: ADME, tissue-based; details: read-out: Ct; in short: as §3
# [28] = Drug distribution in Sprague-Dawley rat large intestine content measured at 12 hrs; format: ADME, tissue-based; details: read-out: Ct; in short: as §3
# [29] = Drug distribution in Sprague-Dawley rat large intestine tissue measured at 12 hrs; format: ADME, tissue-based; details: read-out: Ct; in short: as §3
# [30] = test system: Helicobacter pylori; assay: Resistance development in Helicobacter pylori MMX 3719 assessed as spontaneous resistance frequency using at 1.90 x 10^8 CFU inoculum at 0.5 ug/ml; format: functional; details: dose 0.5 µg/ml
# In short: (§4)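 H. pylori MMX 3719 exposed to 0.5, 1, 2 and 4 µg/mL drug with an inoculum of 1.90×10^8 CFU at each level. Two independent tests were run, and resistant colonies were counted and averaged. A spontaneous resistance frequency was reported for each concentration, and the MPC was taken across the concentrations tested.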
# [31] = test system: Helicobacter pylori; assay: Resistance development in Helicobacter pylori MMX 3719 assessed as spontaneous resistance frequency using at 1.90 x 10^8 CFU inoculum at 4 ug/ml; format: functional; details: dose 4 µg/ml; in short: as §4
# [32] = test system: Gardnerella vaginalis; assay: Resistance development in Gardnerella vaginalis MMX 5973 assessed as spontaneous resistance frequency using at 4.50 x 10^8 CFU inoculum at 0.5 ug/ml; format: functional; details: dose 0.5 µg/ml
# In short: (§5)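 Resistant colonies were counted at each drug concentration in two separate tests (test 1, test 2) and averaged. The spontaneous resistance frequency was taken from the mean colony count relative to the inoculum plated. Drug levels tested were 0.5, 1, 2 and 4 µg/mL, and a mutation prevention concentration (MPC) was also reported.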
# [33] = test system: Gardnerella vaginalis; assay: Resistance development in Gardnerella vaginalis MMX 5973 assessed as spontaneous resistance frequency using at 4.50 x 10^8 CFU inoculum at 1 ug/ml; format: functional; details: dose 1 µg/ml; in short: as §5
# [34] = test system: Gardnerella vaginalis; assay: Resistance development in Gardnerella vaginalis MMX 5973 assessed as mutation prevention concentration using at 4.50 x 10^8 CFU inoculum; format: functional; details: dose 0.5 µg/ml
# [35] = test system: Helicobacter pylori; assay: Antibacterial activity against Helicobacter pylori infected in C57/BL6 mouse assessed as bacterial load in stomach at 5 mg/kg administered twice daily via oral gavage starting from 7 days post inoculation and administered for 7 days (reference value: 5.25 log10CFU); format: functional; details: time 7 day
# [36] = test system: Helicobacter pylori; assay: Antibacterial activity against Helicobacter pylori infected in C57/BL6 mouse assessed as bacterial load in stomach at 1 mg/kg administered twice daily via oral gavage starting from 7 days post inoculation and administered for 7 days in presence of 10 mg/kg clarithromycin and 20 mg/kg amoxicillin (reference value: 5.25 log10CFU); format: functional; details: time 7 day
# [37] = test system: Syrian golden hamster; assay: Antibacterial activity against Clostridioides difficile UNT-103-1 infected in Syrian hamster assessed as survival at 15 to 45 mg/kg, po administered once a daily for 5 days after 18 hrs post 10 mg/kg clindamycin treatment and measured upto 21 days; format: functional, Mesocricetus auratus; details: dose 15-45 mg/kg, time <= 21 day
# In short: (§6)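 Male Golden Syrian hamsters (80-90 g), housed singly, were gavaged with C. difficile UNT103-1 grown in sporulation medium broth and diluted to OD600 1 in prereduced broth. […] From 18 h later, drug or vehicle was given by oral gavage once daily for 5 days. Survival was recorded through day 21.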
# [38] = test system: Syrian golden hamster; assay: Antibacterial activity against Clostridioides difficile UNT-103-1 infected in Syrian hamster assessed as survival at 5 mg/kg, po administered once a daily for 5 days after 18 hrs post 10 mg/kg clindamycin treatment; format: functional, Mesocricetus auratus; details: time 5 day; in short: as §6
structure (smiles),measurement,setting,value
CO[C@H]1/C=C/O[C@@]2(C)Oc3c(C)c(O)c4c(c3C2=O)C2=NC3(CCN(CCn5c([N+](=O)[O-])cnc5C)CC3)NC2=C(NC(=O)/C(C)=C\C=C\[C@H](C)[C@H](O)[C@@H](C)[C@@H](O)[C@@H](C)[C@H](OC(C)=O)[C@@H]1C)C4=O [RIFASUTENIZOL],MIC,[1],≤ 0.004 µg/mL
same,MIC90,[1],0.06 µg/mL
same,MIC,[2],0.015 µg/mL
same,MIC,[3],0.0002 µg/mL
same,MIC,[4],0.125 µg/mL
same,MIC,[5],≤ 0.002 µg/mL
same,MIC,[6],0.03 µg/mL
same,MIC,[7],0.015 µg/mL
same,MIC,[8],0.015 µg/mL
same,half-life,[9],30.6 min
same,clearance,[10],23 mL/min/kg
same,half-life,[11],46.2 min
same,AUC,[12],6490 ng·h/mL
same,bioavailability,[13],48%
same,Tmax,[14],72 min
same,half-life,[15],234 min
same,concentration at 2 h,[16],43700 ng/g
same,concentration at 6 h,[17],6240 ng/g
same,concentration at 12 h,[18],366 ng/g
same,concentration at 2 h,[19],5900 ng/g
same,concentration at 12 h,[20],35.8 ng/g
same,concentration at 2 h,[21],392 ng/g
same,Ct,[22],Bld
same,concentration at 0.5 h,[23],2620 ng/g
same,concentration at 6 h,[24],3480 ng/g
same,concentration at 12 h,[25],84.5 ng/g
same,concentration at 0.5 h,[26],3.26e+06 ng/g
same,concentration at 2 h,[27],1170 ng/g
same,concentration at 12 h,[28],2980 ng/g
same,concentration at 12 h,[29],31.6 ng/g
same,Activity,[30],<5 10^-9No_unit
same,Activity,[31],<5 10^-9No_unit
same,Activity,[32],<2 10^-9No_unit
same,Activity,[33],<2 10^-9No_unit
same,Activity,[34],<=0.5 ug ml-1
same,Activity,[35],2.89 log10CFU
same,Activity,[36],1.7 log10CFU
same,Activity,[37],100%
same,Activity,[38],100%
